Active and inactive are the calls of the source. The calls are words filed in the database; no cut-off is given here.
Assays:
Mus musculus = test: The effective dose was measured by using mouse writhing assay after the compound administered subcutaneously.; format: functional; conditions: sc
Summary of the method: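 Analgesia in the mouse writhing test induced by acetic acid, with compound given subcutaneously. Salts were dissolved in distilled H₂O; free bases were dissolved by dropwise 1 N HCl and then diluted.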

Rattus norvegicus [1] = test: The Effective dose was measured by using rat tail flick assay after the compound administered subcutaneously; lethal at the given dose; format: organism-based; conditions: in vivo, sc
Summary of the method: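 Agonist activity in the rat heat-stimulus tail-flick test. Drug was given subcutaneously and rats were tested 20 min after dosing. Salts were dissolved in distilled H₂O; free bases were dissolved with dropwise 1 N HCl and then diluted. ED₅₀ or inactivity/lethality recorded at the dose indicated.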

Rattus norvegicus [2] = test: The Effective dose was measured by using rat tail flick assay after the compound administered intraperitoneally at a dose of 7.7 umol/kg; IA means inactive at the given dose; format: functional, organism-based
Rattus norvegicus [3] = test: The %change in weight from day 0 to day 2 after administering the compound at dose of 40 (mg/kg)/day in rat; format: functional
Summary of the method: (§1)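 Rat physical dependence liability study: drug infused at the stated mg/kg/day for 6 days, with saline-infused controls for 6 days. Body weight was recorded daily and expressed as % change from day 0 on days 1–4. Groups of 4–6 rats; values are means ±.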

Rattus norvegicus [4] = test: The %change in weight from day 0 to day 3 after administering the compound at dose of 40 (mg/kg)/day in rat; format: functional; summary of the method: as §1
Rattus norvegicus [5] = test: The %change in weight from day 0 to day 4 after administering the compound at dose of 40 (mg/kg)/day in rat; format: functional; summary of the method: as §1
Rattus norvegicus [6] = test: The %change in weight from day 0 to day 2 after administering the compound at dose of 80 (mg/kg)/day in rat; format: functional; summary of the method: as §1
Rattus norvegicus [7] = test: The %change in weight from day 0 to day1 after administering the compound at dose of 40 (mg/kg)/day in rat; format: functional; summary of the method: as §1
Rattus norvegicus [8] = test: The %change in weight from day 0 to day1 after administering the compound at dose of 80 (mg/kg)/day in rat; format: functional; summary of the method: as §1
Rattus norvegicus [9] = test: The %change in weight from day 0 to day 4 after administering the compound at dose of 80 (mg/kg)/day in rat; format: functional; summary of the method: as §1
Rattus norvegicus [10] = test: The %change in weight from day 0 to day 3 after administering the compound at dose of 80 (mg/kg)/day in rat; format: functional; summary of the method: as §1

SMILES | ED50 (Mus musculus) | ED50 (Rattus norvegicus [1]) | ED50 (Rattus norvegicus [2]) | Change (Rattus norvegicus [3]) | Change (Rattus norvegicus [4]) | Change (Rattus norvegicus [5]) | Change (Rattus norvegicus [6]) | Change (Rattus norvegicus [7]) | Change (Rattus norvegicus [8]) | Change (Rattus norvegicus [9]) | Change (Rattus norvegicus [10])
COc1ccc2c(c1)C13CCN(C)C(C2)[C@H]1[C@H](C)CC(=O)C3 (some centres not stated) | 2.65 µmol/kg | 9 µM/kg | – | – | – | – | – | – | – | – | –
CCC1CCCC23CCN(CC4CCC4)C(Cc4ccc(OC)cc42)[C@H]13 (some centres not stated) | > 25 µmol/kg | – | inactive | – | – | – | – | – | – | – | –
C[C@H]1CC(=O)CC23CCN(CC4CCC4)C(Cc4ccc(O)cc42)[C@H]13.O=C(O)C(O)C(O)C(=O)O (some centres not stated) | – | – | – | 2% | 6.1% | 9.6% | 3.1% | 1.2% | 1.7% | 9.5% | 5.3%

From ChEMBL document CHEMBL1121388, “Analgesic narcotic antagonists. 2. 8-Alkymorphinan-6-ones” (J Med Chem, 1980)
